In the RNAGym collection of RNA variant scans (doi:10.1038/s41586-018-0170-7):

B1: tRNA (parent)
chain: GUUCCGUUGGCGUAAUGGUAACGCGUCUCCCUCCUAAGGAGAAGACUGCGGGUUCGAGUCCCGUACGGAACG

Variants of: B1
Test: yeast fitness, log relative to wild type (ln ratio); higher = fitter; tRNA-Arg(CCU), competitive growth, 37 C, 1 M NaCl
Method in brief: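 BY4742 cells without the chromosomal tRNA-Arg(CCU) gene carried a combinatorial variant library on a HIS3 centromeric plasmid, from two independent transformations. After 4 generations in SC-HIS at 30 °C, pools spent ~6.5 generations (~26.5 h) in SC-HIS 1M NaCl at 37 °C, giving three outputs per input, and 125 bp paired-end Illumina reads counted the variants. Fitness is the natural log of each genotype's generations over the wild type's, with generations taken as OD-scaled log2 output/input frequency weighted by inverse variance across replicates.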

Row | Variant | yeast fitness (ln)
1 | G1A U2C C27U A43C C46U C66U A70G | -0.0953
2 | G1A U2C C27U A43C C46U C66U A70U | -0.0712
3 | G1A U2C G6U C27U A43C C46U C66A A69G A70U | -0.378
4 | G1A U2C A43C C66U A69G A70G C71U | -0.287
5 | G1A U2C G6A C27U A43C C46U A69G A70U | -0.132
6 | G1A U2C G6A C27U A43C C46U A69G A70G | -0.225
7 | G1A U2C G6A C27U A43C | -0.0863
8 | G1A U2C G6A A43C A70U C71U | -0.088
9 | G1A U2C G6A A43C A70U | -0.113
10 | G1A U2C C66U C71U | -0.189
11 | G1A U2C G6U A43C C66A A69G A70G C71U | -0.0437
12 | G1A U2C G6U A43C C46U C71U | -0.143
13 | G1A U2C G6A C27U C46U A70G | -0.0476
14 | G1A U2C G6A C27U C46U A70U | -0.0702
15 | G1A U2C C27U C46U C66U C71U | -0.124
16 | G1A U2C A43C C66A A70U C71U | -0.285
17 | G1A U2C C27U A70U C71U | -0.288
18 | G1A U2C G6A C46U C66U | -0.16
19 | G1A U2C G6U C27U A43C C46U A69G A70U | -0.183
20 | G1A U2C G6U C27U A43C C46U A69G A70G | -0.297
21 | G1A U2C G6U C27U A43C C46U C66A A70U | -0.0771

Row | Variant | yeast fitness (ln)
22 | G1A U2C G6U C27U A43C C46U C66A A70G | -0.15
23 | G1A U2C G6A C66U A69G A70G C71U | -0.0247
24 | G1A U2C C66A A70U | -0.0191
25 | G1A U2C C27U A43C C46U C66A A70U | -0.106
26 | G1A U2C C27U A43C C46U C66A A70G | -0.102
27 | G1A U2C A43C C66A A69G A70G C71U | -0.238
28 | G1A U2C G6A A43C C46U A69G A70G C71U | -0.119
29 | G1A U2C G6A C27U A43C C46U C66U A70G C71U | -0.0245
30 | G1A U2C G6U A70G C71U | -0.0526
31 | G1A U2C G6U A43C A70U C71U | -0.195
32 | G1A U2C G6A A43C C46U | 0.0217
33 | G1A U2C C27U A69G A70U C71U | -0.351
34 | G1A U2C C71U | -0.00448
35 | G1A U2C G6A C46U A69G A70U | -0.0526
36 | G1A U2C G6A C46U C66A A69G A70G C71U | -0.172
37 | G1A U2C C27U A43C A70U | -0.111
38 | G1A U2C C27U A43C A70G | -0.0774
39 | G1A U2C C46U C66U C71U | -0.119
40 | G1A U2C G6U A69G A70G C71U | -0.367
41 | G1A U2C C27U C66A A70G C71U | -0.221
42 | G1A U2C G6A C46U A69G A70G C71U | -0.0541

Row | Variant | yeast fitness (ln)
43 | G1A U2C C27U C46U | -0.00588
44 | G1A U2C C27U A43C C46U A69G A70G C71U | -0.0168
45 | G1A U2C C27U A43C C66U A70G C71U | -0.197
46 | G1A U2C C27U A69G A70U | -0.0698
47 | G1A U2C C27U A69G A70G | -0.209
48 | G1A U2C G6A C27U A43C C66U A70G C71U | -0.0683
49 | G1A U2C G6A A43C C66U A70G C71U | -0.00743
50 | G1A U2C G6U A43C A69G A70U C71U | -0.248
51 | G1A U2C C46U C66A A70G C71U | -0.124
52 | G1A U2C C46U C66A A69G A70G C71U | -0.273
53 | G1A U2C G6A A43C C46U C66U A70G | -0.0356
54 | G1A U2C G6A A43C C46U C66U A70U | -0.0467
55 | G1A U2C C27U C46U A69G A70U C71U | -0.359
56 | G1A U2C G6A C46U C66U A69G A70U C71U | -0.339
57 | G1A U2C G6A C27U A43C C71U | -0.295
58 | G1A U2C C27U A43C C46U A70G C71U | -0.012
59 | G1A U2C G6U C27U A43C C46U C66U A69G A70G C71U | -0.316
60 | G1A U2C C27U A43C C46U C66U A69G A70G | -0.112
61 | G1A U2C C27U A43C C46U C66U A69G A70U | -0.218
62 | G1A U2C G6U C27U A43C C46U A70U C71U | -0.177
63 | G1A U2C G6U A43C C66U A69G A70G C71U | -0.344

Row | Variant | yeast fitness (ln)
64 | G1A U2C A43C C46U C71U | -0.0678
65 | G1A U2C G6A C27U C46U A70U C71U | -0.0799
66 | G1A U2C C27U A43C C66U A69G A70G C71U | -0.21
67 | G1A U2C A69G C71U | -0.17
68 | G1A U2C G6A A43C C46U C66U A70G C71U | -0.015
69 | G1A U2C G6U A43C C46U C66A A69G A70U | -0.0654
70 | G1A U2C G6U A43C C46U C66A A69G A70G | -0.25
71 | G1A U2C G6A C66U A70U | -0.0837
72 | G1A U2C G6A C66U A70G | -0.00694
73 | G1A U2C G6A C27U A43C C66U A70G | -0.3
74 | G1A U2C A43C C66A A70G C71U | -0.128
75 | G1A U2C C46U C66U A70G | -0.129
76 | G1A U2C C46U C66U A70U | -0.0818
77 | G1A U2C A43C C66U A69G A70U C71U | -0.279
78 | G1A U2C C27U A43C C46U A69G C71U | -0.167
79 | G1A U2C G6A C27U A43C C46U C66U A69G A70U C71U | -0.555
80 | G1A U2C G6A C66U A69G A70U | -0.0166
81 | G1A U2C G6A C66U A69G A70G | -0.0913
82 | G1A U2C G6A A43C C46U C66U A70U C71U | -0.402
83 | G1A U2C G6A A43C C66U A70U C71U | -0.301
